These results are taken from paper PMC10870110 (RSC Advances, 2024).

By IC50 is commonly meant the midpoint of a concentration-inhibition curve.

The test system of test [1] is A375 human melanoma cell line. The experiment in a line: Cytotoxicity by SRB assay on A375 cells. Type of test: cell-based. The settings on record: read-out: IC50 on A375 cells, 72 h treatment, mean ± SD (n = 3). A digest of the protocol: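 A375 cells kept in DMEM with 10% FBS and 100 U mL−1 penicillin/streptomycin at 37 °C, 5% CO2. Seeded, grown 24 h, then exposed 72 h to test compound at 0.01–100 μM. Fixed in 10% TCA (1 h, 4 °C), stained with 0.4% w/v SRB (10 min, dark), washed with 1% acetic acid, dye dissolved in 10 mM Tris pH 10.5, A540 read.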
A general note: The SRB assay estimates cell density from bound dye.

The subject of test [2] is normal human skin fibroblast cells (HSF). The experiment in a line: Cytotoxicity by SRB assay on normal HSF cells. The conditions noted are these: for IC50: Homo sapiens, Skin fibroblast, read-out: HSF IC50; for Selectivity index (SI): IC50 of normal cells (HSF)/IC50 of tumor cells (A375). It counts as cell-based. A digest of the protocol:
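Normal human skin fibroblasts (HSF) grown in DMEM/10% FBS/penicillin-streptomycin, 37 °C, 5% CO2. Plated 24 h, then 72 h with test compound at 0.01–100 μM. TCA fixation, SRB staining, 10 mM Tris pH 10.5 solubilisation, absorbance at 540 nm. IC50 by Emax curve fit, mean ± SD. Selectivity index = IC50 in HSF / IC50 in A375.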

The target in another test is BRAF^V600E (Homo sapiens, UniProt P15056, V600E). Nature of the test: BRAF^V600E inhibition assay. It counts as cell-based.
The next test deals with VEGFR-2 (Homo sapiens, UniProt P35968). Nature of the test: VEGFR-2 inhibition assay. Type of test: cell-based.
In test [3] the test system is A375 cells. Nature of the test: Scratch wound healing assay. Type of test: cell-based, human. The conditions noted are these: 4j at 0.5 μM. An outline of the steps: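 Confluent A375 monolayers (1 × 10^5 cells/well seeding) scored with a pipette tip to give one straight cell-free line, PBS-rinsed, then exposed to test compound. Gap imaged at ×100 at 0, 24, 48 and 72 h; horizontal wound width measured. Closure % = 100 − (Wt/W0 × 100). Triplicates, mean ± SD; ANOVA with Tukey post-hoc, P < 0.05.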

The subject of test [4] is A375 cells. The experiment in a line: Annexin V-FITC/PI apoptosis assay. It counts as cell-based, human. The settings on record: A375, IC50 concentration, 48 h.
The test system of test [5] is A375 cells. Nature of the test: Cell cycle analysis by DNA flow cytometry. Type of test: cell-based, human. The settings on record: A375, 48 h treatment. In general terms: In flow cytometry, cells or beads pass a laser one at a time.

Chain of BRAF^V600E (P15056 whole entry V600E): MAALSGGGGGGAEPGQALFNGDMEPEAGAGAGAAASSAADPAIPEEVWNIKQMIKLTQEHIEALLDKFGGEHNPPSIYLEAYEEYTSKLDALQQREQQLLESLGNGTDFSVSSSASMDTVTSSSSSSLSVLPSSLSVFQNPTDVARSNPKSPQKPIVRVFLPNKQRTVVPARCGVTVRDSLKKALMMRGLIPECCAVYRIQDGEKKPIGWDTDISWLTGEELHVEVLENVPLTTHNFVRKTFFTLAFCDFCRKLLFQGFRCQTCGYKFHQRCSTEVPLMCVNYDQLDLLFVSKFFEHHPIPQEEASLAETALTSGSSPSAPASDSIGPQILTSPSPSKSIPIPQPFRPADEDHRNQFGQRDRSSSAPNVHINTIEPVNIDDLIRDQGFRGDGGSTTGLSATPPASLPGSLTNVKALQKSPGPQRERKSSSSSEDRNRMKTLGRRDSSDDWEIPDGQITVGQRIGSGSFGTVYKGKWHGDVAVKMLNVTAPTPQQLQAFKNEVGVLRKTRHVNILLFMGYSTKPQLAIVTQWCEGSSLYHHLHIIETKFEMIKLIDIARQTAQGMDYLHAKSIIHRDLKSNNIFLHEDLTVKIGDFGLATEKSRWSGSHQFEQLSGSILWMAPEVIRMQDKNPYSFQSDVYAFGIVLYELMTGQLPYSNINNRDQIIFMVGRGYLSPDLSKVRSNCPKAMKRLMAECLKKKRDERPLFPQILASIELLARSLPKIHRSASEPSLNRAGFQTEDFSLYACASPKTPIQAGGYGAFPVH
Chain of VEGFR-2 (P35968 20-1356): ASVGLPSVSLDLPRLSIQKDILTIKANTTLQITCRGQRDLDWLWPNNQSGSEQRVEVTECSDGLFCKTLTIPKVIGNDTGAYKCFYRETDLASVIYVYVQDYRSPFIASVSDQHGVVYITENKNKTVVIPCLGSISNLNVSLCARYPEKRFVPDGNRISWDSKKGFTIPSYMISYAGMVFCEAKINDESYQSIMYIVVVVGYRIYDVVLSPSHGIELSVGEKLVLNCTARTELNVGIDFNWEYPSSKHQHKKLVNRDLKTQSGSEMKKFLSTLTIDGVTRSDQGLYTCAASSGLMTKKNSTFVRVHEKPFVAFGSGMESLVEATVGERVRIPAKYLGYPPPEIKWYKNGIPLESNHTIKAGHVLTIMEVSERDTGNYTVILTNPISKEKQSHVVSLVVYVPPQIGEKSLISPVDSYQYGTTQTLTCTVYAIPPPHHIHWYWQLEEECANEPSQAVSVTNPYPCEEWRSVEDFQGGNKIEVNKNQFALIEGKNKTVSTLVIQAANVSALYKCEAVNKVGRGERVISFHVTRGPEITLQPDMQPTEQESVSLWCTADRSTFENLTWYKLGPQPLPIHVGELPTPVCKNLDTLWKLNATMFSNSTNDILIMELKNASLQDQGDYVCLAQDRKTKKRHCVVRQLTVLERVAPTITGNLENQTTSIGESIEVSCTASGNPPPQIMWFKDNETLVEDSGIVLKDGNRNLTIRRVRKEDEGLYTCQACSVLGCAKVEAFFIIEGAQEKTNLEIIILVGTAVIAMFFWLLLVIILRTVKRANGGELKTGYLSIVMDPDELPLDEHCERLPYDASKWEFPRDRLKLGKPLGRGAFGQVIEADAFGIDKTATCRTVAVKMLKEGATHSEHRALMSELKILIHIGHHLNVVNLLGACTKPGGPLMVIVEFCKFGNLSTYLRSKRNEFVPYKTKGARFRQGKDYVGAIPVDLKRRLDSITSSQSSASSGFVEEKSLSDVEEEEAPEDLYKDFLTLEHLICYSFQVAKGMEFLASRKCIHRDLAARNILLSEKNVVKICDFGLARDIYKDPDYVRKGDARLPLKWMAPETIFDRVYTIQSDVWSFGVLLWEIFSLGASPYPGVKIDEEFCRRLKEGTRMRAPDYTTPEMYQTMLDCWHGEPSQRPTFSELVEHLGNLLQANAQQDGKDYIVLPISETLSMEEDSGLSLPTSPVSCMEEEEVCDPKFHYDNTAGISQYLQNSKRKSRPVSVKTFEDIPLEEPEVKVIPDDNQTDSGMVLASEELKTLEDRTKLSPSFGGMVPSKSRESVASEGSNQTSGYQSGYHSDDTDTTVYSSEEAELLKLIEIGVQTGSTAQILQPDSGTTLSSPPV

For the compound `O=C1C(n2nc(-c3c(O)c4ccccc4oc3=O)cc2-c2ccc(F)cc2)c2ccccc2N1Cc1ccccc1` (stereo not shown) [Compound 4c, 1-Benzyl-3-(5-(4-fluorophenyl)-3-(4-hydroxy-2-oxo-2H-chromen-3-yl)-1H-pyrazol-1-yl) indolin-2-one], in test [1], the IC50 stood at 4.6 ± 0.32 µM.

For the compound `O=C1C(n2nc(-c3c(O)c4ccccc4oc3=O)cc2-c2ccc(F)cc2)c2cc(Cl)ccc2N1Cc1ccccc1` (stereo not shown) [Compound 4f, 1-Benzyl-5-chloro-3-(5-(4-fluorophenyl)-3-(4-hydroxy-2-oxo-2H-chromen-3-yl)-1H-pyrazol-1-yl) indolin-2-one], the IC50 in test [1] turned out to be 1.11 ± 0.02 µM; in test [2], 4.18 ± 0.25 µM. Further, the “Selectivity index (SI)” value in test [2] was determined as 3.6.

With `O=C1C(n2nc(-c3c(O)c4ccccc4oc3=O)cc2-c2ccc(F)cc2)c2cc(Br)ccc2N1Cc1ccccc1` (stereo not shown) [Compound 4i, 1-Benzyl-5-bromo-3-(5-(4-fluorophenyl)-3-(4-hydroxy-2-oxo-2H-chromen-3-yl)-1H-pyrazol-1-yl)indolin-2-one], in test [2], the IC50 is 3.26 ± 0.29 µM and the “Selectivity index (SI)” value was 2.5.

As to `O=C1Nc2ccc(OC(F)(F)F)cc2C1n1nc(-c2c(O)c3ccccc3oc2=O)cc1-c1ccc(F)cc1` (stereo not shown) [Compound 4j, 3-(5-(4-Fluorophenyl)-3-(4-hydroxy-2-oxo-2H-chromen-3-yl)-1H-pyrazol-1-yl)-5 (trifluoromethoxy) indolin-2-one], the “fold more active than the reference sorafenib (BRAF^V600E inhibition)” value at BRAF^V600E is 2 fold. Also, the IC50 against BRAF^V600E (BRAF^V600E IC50, A375 cells, 24 h exposure, ELISA) worked out at 1.03 µM. The compound further showed an IC50 against VEGFR-2 of 0.64 ± 0.08 µM. In the test on A375 cells [3] (A375, 24 h), the scratch closure is listed as 14.28%. This compound registered a scratch closure with A375 cells [3] (A375, 48 h) of 17.57%. Also, the scratch closure with A375 cells [3] (A375, 72 h) is on record as 35.16%. For the same compound, in the test on A375 cells [4], the “early apoptosis (Q2-4)” value came out at 6.07%, the “late apoptosis (Q2-2)” value is 2.3% and the “necrotic cell death (Q2-1)” value amounted to 2.52%. Further, the total cell death in the test on A375 cells [4] (apoptosis plus necrosis) is listed as around 10.22%. In the test on A375 cells [5], the “cell percentage in the G2/M phase” value amounted to 16.00%, the “cell percentage of the S phase” value is reported as 9.86%, the “cell population of the G0/G1-phase” value worked out at 74.14% and the “cell population of the pre-G phase” value stood at 1.88%. For the same compound, in test [2], the IC50 came to 9.58 ± 0.73 µM and the “Selectivity index (SI)” value is on record as 9.9.

Consider `O=C1C(n2nc(-c3c(O)c4ccccc4oc3=O)cc2-c2ccc(Cl)cc2)c2ccccc2N1Cc1ccccc1` (stereo not shown) [Compound 5c, 1-Benzyl-3-(5-(4-chlorophenyl)-3-(4-hydroxy-2-oxo-2H-chromen-3-yl)-1H-pyrazol-1-yl)indolin-2-one], for which the IC50 in test [1] worked out at 3.8 ± 0.22 µM.

With `O=C1C(n2nc(-c3c(O)c4ccccc4oc3=O)cc2-c2ccc(Cl)cc2)c2cc(Cl)ccc2N1Cc1ccccc1` (stereo not shown) [Compound 5f, 1-Benzyl-5-chloro-3-(5-(4-chlorophenyl)-3-(4-hydroxy-2-oxo-2H-chromen-3-yl)-1H-pyrazol-1-yl)indolin-2-one], in test [2], the IC50 worked out at 3.59 ± 0.32 µM and the “Selectivity index (SI)” value was 3.3.

Consider `O=C1C(n2nc(-c3c(O)c4ccccc4oc3=O)cc2-c2ccc(Cl)cc2)c2cc(Br)ccc2N1Cc1ccccc1` (stereo not shown) [Compound 5i, 1-Benzyl-5-bromo-3-(5-(4-chlorophenyl)-3-(4-hydroxy-2-oxo-2H-chromen-3-yl)-1H-pyrazol-1-yl)indolin-2-one], for which, in test [2], the IC50 stood at 3.63 ± 0.76 µM and the “Selectivity index (SI)” value was determined as 3.5.

For `CNC(=O)c1cc(Oc2ccc(NC(=O)Nc3ccc(Cl)c(C(F)(F)F)c3)cc2)ccn1` [Sorafenib, reference compound], the scratch closure in the test on A375 cells [3] (A375, 24 h) is 9.15%; in the test with A375 cells [3] (A375, 48 h), 12.07%; with A375 cells [3] (A375, 72 h), 24.17%. Besides, the apoptotic cell death with A375 cells [4] was 9.6%. In the test on A375 cells [5], the “cell percentage in the G2/M phase” value came to 23.02%. For the same compound, the “cell population of the G0/G1-phase” value in the test with A375 cells [5] turned out to be 60.43%. Moreover, the “cell population of the pre-G phase” value with A375 cells [5] was found to be 22.88%.
